Results collected from several papers.
Protocols differ between the studies behind these lines.
Method: competition with immobilised ligand
RPS6KA5 C-terminal kinase domain: Ribosomal protein S6 kinase alpha-5, C-terminal kinase domain (RPS6KA5, Homo sapiens, UniProt O75582)
RPS6KA5 N-terminal kinase domain: Ribosomal protein S6 kinase alpha-5, N-terminal kinase domain (RPS6KA5, Homo sapiens, UniProt O75582)

| Structure (SMILES) | target | test | conditions | remaining binding [%] |
| --- | --- | --- | --- | --- |
| O=C(c1ccc(Nc2ncc(Cl)c(-c3ccc(Cl)s3)n2)cc1)N1CCC(N2CCCC2)CC1 | RPS6KA5 C-terminal kinase domain | binding | 1 µM | 48 |
| O=C(NCC1CCOCC1)c1n[nH]cc1NC(=O)c1c(F)cccc1F | RPS6KA5 N-terminal kinase domain | binding | 1 µM | 79 |
| O=C(O)c1cc(-c2ccc(C3CCNCC3)cc2)c2ccc(-c3ccc(C(F)(F)F)cc3)cc2c1 | RPS6KA5 C-terminal kinase domain | cell-free assay | 1 µM | 100 |
| CN(CCCC(F)(F)F)c1nccc(-c2cnn3ncccc23)n1 | RPS6KA5 N-terminal kinase domain | binding | 1 µM | 100 |
| O=c1nc(-c2ccccn2)sc2ccccc12 | RPS6KA5 C-terminal kinase domain | binding | 1 µM | 88 |
| c1cncc(-c2cccc(Nc3nccc(NC4CCCCC4)n3)c2)c1 | RPS6KA5 N-terminal kinase domain | binding | 10 µM | 100 |
| Cc1cnc(Nc2ccc(C(=O)N3CCC(N4CCCC4)CC3)cc2)nc1-c1cc2ccccc2s1 | RPS6KA5 N-terminal kinase domain | binding | 1 µM | 100 |
| N[C@@H]1CCN(c2nccc(-c3cnn4ncccc34)n2)C1 | RPS6KA5 C-terminal kinase domain | binding | 1 µM | 100 |
| COc1cnc(Nc2cccc(S(N)(=O)=O)c2)nc1N1CCN(c2ccccc2)C(=O)C1 | RPS6KA5 N-terminal kinase domain | binding | 1 µM | 99 |
| Cc1c[nH]c2nccc(Oc3c(F)cc(Nc4cc(Cl)nc(N)n4)cc3F)c12 | RPS6KA5 N-terminal kinase domain | cell-free assay | 0.1 µM | 100 |
| CNC(=O)[C@@H]1CC[C@@H](n2c(-c3ccc4cnccc4c3)nc3ccc(C(=O)NCc4cccc(C(N)=O)c4)cc32)C1 | RPS6KA5 C-terminal kinase domain | binding | 1 µM | 100 |
| C[C@H](c1ccnc(Nc2nc3ccc(-c4cc(N(C)C)ncn4)cc3[nH]2)c1)N1CCN(C(=O)CC(F)(F)F)CC1 | RPS6KA5 C-terminal kinase domain | cell-free assay | 0.1 µM | 61 |
| O=C(c1ccc(Nc2nccc(-c3cc4ccccc4s3)n2)cc1)N1CCC(N2CCCC2)CC1 | RPS6KA5 C-terminal kinase domain | binding | 1 µM | 86 |
| CN(C)c1ncc(F)c(-c2cnn3ncccc23)n1 | RPS6KA5 N-terminal kinase domain | binding | 1 µM | 98 |
| O=C(c1ccc(Nc2ncc(Cl)c(-c3cc4ccccc4s3)n2)cc1)N1CCC(N2CCCC2)CC1 | RPS6KA5 C-terminal kinase domain | binding | 1 µM | 54 |
| C=CC(=O)N1CCC(C(=O)NCC(=O)N2CCN(c3nc(-c4cnc(N)nc4C(F)F)nc(N4CCOCC4)n3)CC2)CC1 | RPS6KA5 N-terminal kinase domain | binding | 1 µM | 100 |

| Structure (SMILES) | target | test | conditions | remaining binding [%] |
| --- | --- | --- | --- | --- |
| O=C(Nc1c[nH]nc1C(=O)NC1CCNCC1)c1cc(F)cc(F)c1 | RPS6KA5 C-terminal kinase domain | binding | 1 µM | 100 |
| C[C@@H](c1ccc(-n2cnc3c(N)ncnc32)cc1)N1CCc2nn(C)c(Cc3ccccc3)c2C1=O | RPS6KA5 C-terminal kinase domain | binding | 0.1 µM | 92 |
| O=C(NCCCN1CCOCC1)c1ccc(Nc2ncc(Cl)c(-c3ccc(Cl)s3)n2)cc1 | RPS6KA5 N-terminal kinase domain | binding | 1 µM | 100 |
| c1ccc(N2CCN(Cc3nc4ccccc4[nH]3)CC2)nc1 | RPS6KA5 C-terminal kinase domain | binding | 1 µM | 100 |
| COc1ncc2cc3ccccc3nc2c1C#N | RPS6KA5 C-terminal kinase domain | cell-free assay | 5 µM | 88 |
| COc1ccc2c(c1)O[C@@H](c1ccc(OC)c(OC)c1)C[C@H]2NC(=O)C1(c2ccc3c(c2)OC(F)(F)O3)CC1 | RPS6KA5 C-terminal kinase domain | cell-free assay | 1 µM | 100 |
| COc1cnc(Nc2cccc(S(N)(=O)=O)c2)nc1N1CCN(c2ccccc2)CC1 | RPS6KA5 N-terminal kinase domain | binding | 1 µM | 92 |
| Cc1cnn2ncc(-c3ccnc(N(C)C)n3)c2c1 | RPS6KA5 C-terminal kinase domain | binding | 1 µM | 100 |
| O=C(NCCCN1CCOCC1)c1ccc(Nc2nccc(-c3cc4ccccc4s3)n2)cc1 | RPS6KA5 C-terminal kinase domain | binding | 1 µM | 100 |
| CN(C)C(=O)Cn1cc(-c2nc([C@@](C)(c3ccc(-c4cnc(N)nc4)cc3)C3CC3)no2)cn1 | RPS6KA5 C-terminal kinase domain | cell-free assay | 1 µM | 92 |
| COc1ccnn2ncc(-c3ccnc(N(C)C)n3)c12 | RPS6KA5 C-terminal kinase domain | binding | 1 µM | 100 |
| Nc1ncc2c(n1)-c1c([nH]c3ccc(C#CC4CC4)cc13)CCCC2 | RPS6KA5 C-terminal kinase domain | binding | 1 µM | 100 |
| F[C@@H]1CCN(c2nccc(-c3cnn4ncccc34)n2)C1 | RPS6KA5 N-terminal kinase domain | binding | 1 µM | 100 |
| CCN1CCN(Cc2ccc(C(=O)Nc3ccc(C)c(Oc4ccc5c(c4)CC(=O)N5)c3)cc2C(F)(F)F)CC1 | RPS6KA5 N-terminal kinase domain | binding | 1 µM | 100 |
| CN(C)c1nccc(-c2cnc3ncccn23)n1 | RPS6KA5 C-terminal kinase domain | binding | 1 µM | 100 |
| O=C(Nc1cccnn1)N1CC(C/C=C/c2cncc(Oc3ccc(C(F)(F)F)cn3)n2)C1 | RPS6KA5 N-terminal kinase domain | cell-free assay | 1 µM | 100 |
